Reference: ChEMBL document CHEMBL1122387, “Synthesis and biological evaluation of sparsomycin analogues” (1983)

Key:
P815 [1] = experiment: Percent inhibition of [75Se]- selenomethionine incorporation in the protein synthesis assay in P815 cell lines at a concentration of 10 E-3 M; type: functional; conditions: Mus musculus
Procedure, shortened: (§1)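 P815 mastocytoma cells are cultured in complete DMEM and plated at 6×10^5 cells per well in CDMEM. 0.2 μCi L-[75Se]selenomethionine is added with compound, 2 h at 37 °C, 5% CO2, on a rocker. Cells are harvested and gamma-counted. % inhibition is taken versus control cpm (ethanol controls where used), four replicate wells.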

P388 [2] = experiment: Percent inhibition of [75Se]- selenomethionine incorporation in the protein synthesis assay in P388 cell lines at a concentration of 10 E-3 M; type: functional; conditions: Mus musculus
Procedure, shortened: (§2)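 Protein synthesis in 6×10^5 cells per well (3×10^6 cells/mL), from CD-1 mouse femoral marrow or ip-passaged DBA/2 P388 cells. Medium is Spinner's (10% heat-inactivated FCS for P388). 0.2 μCi L-[75Se]selenomethionine is added with compound, 2 h at 37 °C, 5% CO2, rocked. Cells are harvested and gamma-counted. % inhibition versus control cpm (ethanol controls where used), six replicate wells; puromycin or sparsomycin serves as control.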

[3] = Percent inhibition of [75Se]- selenomethionine incorporation in the protein synthesis assay in bone marrow cell lines at a concentration of 10 E-3; type: functional, Mus musculus; procedure, shortened: as §2
P388 [4] = experiment: Percent inhibition of [123I]UdR incorporation in the DNA synthesis assay in P388 cell lines at a concentration of 10 E-3 M; type: functional; conditions: Mus musculus, in the assay text read “[125I]UdR” for “[123I]UdR”
Procedure, shortened: (§3)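 DNA synthesis over 2 h at 37 °C, 5% CO2, on a rocker. Wells hold 6×10^5 cells (3×10^6 cells/mL): femoral marrow from male CD-1 mice, or P388 ascites cells kept by ip passage in DBA/2 mice. Medium is αMEM. Label is 0.1 μCi 125IUdR in 2×10^-5 M FUdR. Cells are harvested and gamma-counted. % inhibition versus control cpm, six replicate wells; ara-C serves as control.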

[5] = Percent inhibition of [123I]UdR incorporation in the DNA synthesis assay in bone marrow cells at a concentration of 10 e-3 M; type: functional; conditions: Mus musculus, Bone element; in the assay text read “[125I]UdR” for “[123I]UdR”; procedure, shortened: as §3
P388 [6] = experiment: Percent inhibition of [75Se]- selenomethionine incorporation in the protein synthesis assay in P388 cell lines at a concentration of 10 E-4 M; type: functional; conditions: Mus musculus; procedure, shortened: as §2
P815 [7] = experiment: Percent inhibition of [75Se]- selenomethionine incorporation in the protein synthesis assay in P815 cell lines at a concentration of 10 E-4 M; type: functional; conditions: Mus musculus; procedure, shortened: as §1
Osteoclast-like = experiment: Percent inhibition of [75Se]- selenomethionine incorporation in the protein synthesis assay in bone marrow cell lines at a concentration of 10 E-4; type: functional, Mus musculus; procedure, shortened: as §2

| Structure (SMILES) | inhibition at 1000 µM (P815 [1]) | inhibition at 1000 µM (P388 [2]) | Inhibition [3] | inhibition at 1000 µM (P388 [4]) | inhibition at 1000 µM [5] | inhibition at 100 µM (P388 [6]) | inhibition at 100 µM (P815 [7]) | Inhibition (Osteoclast-like) |
| --- | --- | --- | --- | --- | --- | --- | --- | --- |
| COc1ccc(C[C@H](N)C(=O)N[C@H]2[C@@H](O)[C@H](n3cnc4c(N(C)C)ncnc43)O[C@@H]2CO)cc1 [PUROMYCIN] | 98% | 64% | 61% |  |  |  |  |  |
| Cc1ccc(CCNC(=O)/C=C/c2c(C)nc(O)nc2O)cc1 | 11% | 0% | 35% | 0% | 0% |  |  |  |
| Nc1ccn([C@@H]2O[C@H](CO)[C@@H](O)[C@@H]2O)c(=O)n1 [CYTARABINE] |  |  |  | 99% | 99% |  |  |  |
| CSC[S@@+]([O-])CC(CO)NC(=O)/C=C/c1c(C)[nH]c(=O)[nH]c1=O (stereo partly specified) [SPARSOMYCIN] |  | 48% | 29% |  |  |  |  |  |
| Cc1ccc(CC(CO)NC(=O)/C=C/c2c(C)nc(O)nc2O)cc1 (stereo unspecified) | 65% | 4% | 40% | 0% | 0% |  |  |  |
| COc1ccc(CCNC(=O)/C=C/c2c(C)nc(O)nc2O)cc1 | 0% | 0% | 44% | 2% | 0% |  |  |  |
| Cc1nc(O)nc(O)c1/C=C/C(=O)NCCC(=O)NCc1ccc(Br)cc1 | 69% | 23% | 29% |  |  |  |  |  |
| Cc1nc(O)nc(O)c1/C=C/C(=O)NC(CO)Cc1ccccc1 (stereo unspecified) | 52% | 6% | 34% | 5% | 0% |  |  |  |
| COc1ccc(CNC(=O)CCNC(=O)/C=C/c2c(C)nc(O)nc2O)cc1 | 0% | 1% | 11% |  |  |  |  |  |
| Cc1nc(O)nc(O)c1/C=C/C(=O)NCCc1ccccc1 | 2% | 1% | 34% | 9% | 0% |  |  |  |
| Cc1nc(O)nc(O)c1/C=C/C(=O)NC(CO)Cc1ccc(Br)cc1 (stereo unspecified) | 94% | 44% | 64% | 34% | 15% |  |  |  |
| Cc1nc(O)nc(O)c1/C=C/C(=O)NCCc1ccc(Br)cc1 | 89% | 27% | 42% | 17% | 0% |  |  |  |
| COc1ccc(CC(CO)NC(=O)/C=C/c2c(C)nc(O)nc2O)cc1 (stereo unspecified) |  |  |  |  |  | 0% | 0% | 0% |
